Reference: ChEMBL document CHEMBL1132624, “Guanidine derivatives as combined thromboxane A2 receptor antagonists and synthase inhibitors” (J Med Chem, 1999)

What was measured:
[1] = species on record: Homo sapiens; assay: In vitro activity expressed as EC50 for inhibition of collagen induced platelet aggregation.; type: functional
[2] = molecular target: T1, Thromboxane A2 receptor (Homo sapiens, UniProt P21731); assay: In vitro activity on thromboxane A2 receptor antagonism in gel filtered human platelets.; type: functional
T1 sequence (P21731 whole entry): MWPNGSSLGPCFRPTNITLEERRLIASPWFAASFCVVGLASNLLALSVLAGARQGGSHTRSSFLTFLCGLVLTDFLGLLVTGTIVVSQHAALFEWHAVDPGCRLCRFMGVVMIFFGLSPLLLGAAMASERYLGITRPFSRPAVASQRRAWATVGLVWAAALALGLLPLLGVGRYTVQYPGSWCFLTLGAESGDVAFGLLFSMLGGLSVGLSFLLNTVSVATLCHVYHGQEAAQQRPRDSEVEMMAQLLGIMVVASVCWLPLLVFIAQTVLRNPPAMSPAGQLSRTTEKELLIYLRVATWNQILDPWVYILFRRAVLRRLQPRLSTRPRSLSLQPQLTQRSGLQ
How it was run: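 Human gel-filtered platelets; competitive displacement of the high-affinity radioligand ³H-SQ 29,548 from the PGH2/TXA2 receptor; IC50 from displacement. Run at least in duplicate.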

[3] = molecular target: T2, Thromboxane-A synthase (Homo sapiens, UniProt P24557); assay: In vitro activity on thromboxane A2 synthase inhibition in gel filtered human platelets.
T2 sequence (P24557 whole entry): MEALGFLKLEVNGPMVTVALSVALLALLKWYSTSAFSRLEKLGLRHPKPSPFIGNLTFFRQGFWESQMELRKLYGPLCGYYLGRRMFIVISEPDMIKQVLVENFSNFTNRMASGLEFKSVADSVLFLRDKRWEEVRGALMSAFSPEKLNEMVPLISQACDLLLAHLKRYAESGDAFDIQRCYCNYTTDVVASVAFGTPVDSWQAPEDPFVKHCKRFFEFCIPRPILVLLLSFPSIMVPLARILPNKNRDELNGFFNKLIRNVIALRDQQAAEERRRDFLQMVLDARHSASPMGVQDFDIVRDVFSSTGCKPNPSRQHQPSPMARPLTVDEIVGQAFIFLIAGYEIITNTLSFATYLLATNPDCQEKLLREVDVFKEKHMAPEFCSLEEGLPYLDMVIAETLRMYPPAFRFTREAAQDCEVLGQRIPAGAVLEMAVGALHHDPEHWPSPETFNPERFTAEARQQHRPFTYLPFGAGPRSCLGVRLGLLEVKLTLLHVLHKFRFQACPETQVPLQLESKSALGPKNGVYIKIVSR

Row | EC50 [1] [µM] | IC50 [2] [nM] | IC50 [3] [nM] | Compound
1 | 48 | 2600 | – | CC(C)(C)/N=C(\NC#N)Nc1cccc(/C(=C/CCCC(=O)O)c2cccnc2)c1
2 | 1.7 | 77 | 5 | CC(C)(C)/N=C(\NC#N)Nc1cccc(/C(=C\CCCCCC(=O)O)c2cccnc2)c1
3 | 0.31 | – | – | CC(C)(C)N/C(=N\C#N)Nc1cccc(/C(=C\CCCC(=O)O)c2cccnc2)c1 [TERBOGREL]
4 | 0.46 | 16 | 250 | C/N=C(/NC#N)Nc1cccc(/C(=C\CCCC(=O)O)c2cccnc2)c1
5 | 3.7 | 330 | 6 | CC(C)(C)/N=C(\NC#N)Nc1cccc(/C(=C\CCCCC(=O)O)c2cccnc2)c1
6 | 3.3 | – | 3 | CC(C)(C)/N=C(\Nc1cccc(/C(=C\CCCC(=O)O)c2cccnc2)c1)NS(=O)(=O)c1ccccc1
7 | 0.35 | – | 25 | CC(C)C/N=C(/NC#N)Nc1cccc(/C(=C\CCCC(=O)O)c2cccnc2)c1
8 | 2 | 38 | 22 | CC(C)(C)/N=C(/S)Nc1cccc(/C(=C\CCCC(=O)O)c2cccnc2)c1
9 | 6.1 | 330 | 25 | CC(C)(C)/N=C(\Nc1cccc(/C(=C\CCCC(=O)O)c2cccnc2)c1)NS(C)(=O)=O
10 | 0.12 | 3 | – | CC(C)(C)NC(Nc1cccc(/C(=C\CCCC(=O)O)c2cccnc2)c1)=C(C#N)C#N
11 | 9 | 1300 | 40 | CC(C)(C)NC(=O)Nc1cccc(/C(=C\CCCC(=O)O)c2cccnc2)c1
12 | 13 | 81 | 400 | CC(C)(C)/N=C(\NC#N)Nc1cccc(/C(=C\CCC(=O)O)c2cccnc2)c1

Further lines, the compound ahead of its results:

Row | Compound | EC50 [1] [µM] | IC50 [2] [nM] | IC50 [3] [nM]
13 | CC(C)CC/N=C(/NC#N)Nc1cccc(/C(=C\CCCC(=O)O)c2cccnc2)c1 | 0.69 | – | –
14 | CN(C)/C(=N/c1cccc(/C(=C\CCCC(=O)O)c2cccnc2)c1)NC#N | 1 | 120 | 26
15 | N#CN/C(=N/C12CC3CC(CC(C3)C1)C2)Nc1cccc(/C(=C\CCCC(=O)O)c2cccnc2)c1 | 0.5 | 83 | 3
16 | CN(C)CC/N=C(/NC#N)Nc1cccc(/C(=C\CCCC(=O)O)c2cccnc2)c1 | 6.8 | 1000 | 2900
17 | N/C(=N/C1CCCC1)Nc1cccc(/C(=C\CCCC(=O)O)c2cccnc2)c1 | 21 | 1700 | 3900
18 | N#CN/C(=N/C1CCCCC1)Nc1cccc(/C(=C\CCCC(=O)O)c2cccnc2)c1 | 5.8 | 47 | 3
19 | N#CN/C(=N/C1CCCCC1)Nc1ccc(/C(=C\CCCC(=O)O)c2cccnc2)cc1 | 31 | – | –
20 | O=C(O)CCC/C=C(/c1cccnc1)c1cccc(N/C(=N\C2CCCC2)NC(=O)c2ccccc2)c1 | 16 | 110 | 4
21 | O=C(O)CCC/C=C(/c1cccnc1)c1cccc(N/C(=C/[N+](=O)[O-])NC2CCCCC2)c1 | 15 | 440 | 310
22 | CC(C)(C)Nc1c(Nc2cccc(/C(=C\CCCC(=O)O)c3cccnc3)c2)c(=O)c1=O | 59 | 830 | 230
23 | CC(C)C/N=C(\Nc1cccc(/C(=C\CCCC(=O)O)c2cccnc2)c1)Nc1nn[nH]n1 | 22 | 300 | 930
24 | CC(C)C/N=C(/NC(N)=O)Nc1cccc(/C(=C\CCCC(=O)O)c2cccnc2)c1 | 12 | 610 | 200
25 | N#CN/C(=N/Cc1ccccc1)Nc1cccc(/C(=C\CCCC(=O)O)c2cccnc2)c1 | 1.6 | 32 | 11
26 | CC(C)(C)/N=C(\NC#N)Nc1cccc(/C(=N\OCCCCC(=O)O)c2cccnc2)c1 | 5.2 | 310 | 5
27 | CC(C)(C)/N=C(\NC#N)Nc1cccc(/C(=N/OCCCCC(=O)O)c2cccnc2)c1 | 17 | 510 | 230
28 | N#CN/C(=N/Cc1cccnc1)Nc1cccc(/C(=C\CCCC(=O)O)c2cccnc2)c1 | 6.9 | 130 | 320
29 | N#CN/C(N)=N\c1cccc(/C(=C\CCCC(=O)O)c2cccnc2)c1 | 1 | 35 | 430
30 | N#CN/C(=N/C1CCCC1)Nc1cccc(/C(=C\CCCC(=O)O)c2cccnc2)c1 | 0.5 | – | –
31 | N#CN/C(=N/C1CC1)Nc1ccc(/C(=C\CCCC(=O)O)c2cccnc2)cc1 | 42 | 21000 | 3900
